Here are results for six compounds from article PMC4160413 (Cancer cell, 2014).

In general, EC50 refers to the midpoint of the concentration-response curve.

The subject of one data set is SK-N-BE(2) cells. Put plainly: Cell cycle by flow cytometry. It counts as cell-based. A digest of the protocol: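 SK-N-BE(2) cells in RPMI with 10% FBS, exposed to test compound for the stated time. EdU pulse before harvest: 2 hours per methods, 1 hr in the 6 hr, 1 μM experiment. Detection used the Click-iT EdU flow kit plus propidium iodide staining, read on a FACSCalibur. Gating was done in Cytobank.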
A general note: A flow cytometer gives signals particle by particle.

For data set [1], the system named is panel 169 distinct tumor-derived cell lines. Put plainly: Screen of 169 tumor-derived cell lines. It counts as cell-based. Particulars: for susceptibility of MYCN-amplified versus non-amplified cell lines: 93 lines with MYCN copy number.
Data set [2] concerns SK-N-BE(2) MYCN-amplified neuroblastoma cells. Put plainly: CyQUANT viability assay, 72 hr, SK-N-BE. Type of data set: cell-based. Particulars: read-out: cellular EC50 at 72 hr.
In data set [3] the test system is Kelly MYCN-amplified neuroblastoma cells. Put plainly: CyQUANT viability assay, 72 hr, Kelly. Particulars: read-out: cellular EC50 at 72 hr. It counts as cell-based.
Data set [4] is described as follows: Pharmacokinetic study in mice. It counts as in vivo. A digest of the protocol:
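Test compound formulated at 20 mg/ml in 7.5% DMSO / 92.5% PEG300 and given to mice. Compound levels determined by LC-MS/MS.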

Data set [5] concerns MYCN-amplified SMS-KCN xenografts. Put plainly: MYCN-amplified SMS-KCN neuroblastoma xenograft. Type of data set: in vivo, mice. Particulars: 60 mg/kg for 2 days. A digest of the protocol:
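NOD scid gamma mice received 10⁶ SMS-KCN cells in growth media with 50% Geltrex, implanted into the renal capsule. Tumors were palpable at 21 days post implantation. Mice were then dosed at 60 mg/kg for two days, and tumors were harvested and flash frozen. MYCN protein was measured by immunoblot and compared by two-tailed Student's t-test (mean ± SEM).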

Data set [6] has as its system MYCN-expressing SHH-subtype medulloblastoma allograft. Put plainly: SHH-subtype medulloblastoma subcutaneous allograft. Type of data set: in vivo, mice. Particulars: 25 mg/kg twice per week. A digest of the protocol: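 Homozygous nu/nu mice carried flank subcutaneous allografts of SHH-subtype MYCN-expressing medulloblastoma (10⁶ cells per mouse). Dosing began at 25 mm³ tumor volume (~14 days): vehicle (5% DMSO in PEG300; n=6) or 25 mg/kg (formulated at 7.5 mg/ml; n=4), intraperitoneally twice weekly for up to three weeks. Endpoint was 2.0 cm maximum tumor length. Tumor burden compared by two-tailed t-test, survival by log-rank test.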

The target of another data set is T1, MYCN-Aurora A complex (Homo sapiens, UniProt O14965).
T1 sequence (O14965 1-403): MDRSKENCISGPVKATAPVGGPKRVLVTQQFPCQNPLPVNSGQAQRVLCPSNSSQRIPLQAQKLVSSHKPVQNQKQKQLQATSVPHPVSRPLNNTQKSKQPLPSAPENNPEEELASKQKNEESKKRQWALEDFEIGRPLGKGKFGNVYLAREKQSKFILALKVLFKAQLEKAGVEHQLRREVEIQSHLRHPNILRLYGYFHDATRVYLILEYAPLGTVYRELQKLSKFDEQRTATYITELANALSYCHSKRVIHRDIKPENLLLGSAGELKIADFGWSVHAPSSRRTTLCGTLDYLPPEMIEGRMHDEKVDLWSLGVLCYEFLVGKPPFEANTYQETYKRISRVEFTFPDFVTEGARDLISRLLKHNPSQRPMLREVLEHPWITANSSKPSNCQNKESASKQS
The experiment in a line: MYCN immunoprecipitation. Particulars: for dissociation of the MYCN-Aurora A complex: IMR32 cells, 2 hr drug, MG-132 4 hr. Type of data set: cell-based.

For data set [7], the system named is GFP- and MYCN-transduced SH-EP neuroblastoma cells. Put plainly: Viability of SHEP cells transduced with MYCN or GFP, 72 hr. It counts as cell-based. Particulars: MYCN- vs GFP-transduced SH-EP.
The test system of data set [8] is MYCN. The experiment in a line: Immunoblot of MYCN in SHEP cells expressing MYCN WT or T58A/S62A. It counts as cell-based. The settings on record: 24 hr; for wild-type MYCN protein level: SHEP MYCN WT. (A western blot detects proteins with antibodies after separation by electrophoresis.)
The next data set relates to MYCN and p-Histone H3. Put plainly: Immunoblot screen of MYCN and p-H3 in Kelly cells. It counts as cell-based. Particulars: 1 μM, 24 hr. A digest of the protocol: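 Kelly cells in RPMI with 10% FBS, given one of 32 compounds at 1 μM for 24 hr. Lysis in Cell Signaling buffer with 1% SDS, then sonication and boiling in LDS sample buffer. Immunoblots probed for MYCN, Histone H3, P-Histone H3 (S10), Aurora A and GAPDH. Bands quantified by densitometry and expressed as percent of untreated control.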

For another data set, the target named is T2, Aurora A (Homo sapiens, UniProt O14965, T287D).
T2 sequence (O14965 123-390 T287D): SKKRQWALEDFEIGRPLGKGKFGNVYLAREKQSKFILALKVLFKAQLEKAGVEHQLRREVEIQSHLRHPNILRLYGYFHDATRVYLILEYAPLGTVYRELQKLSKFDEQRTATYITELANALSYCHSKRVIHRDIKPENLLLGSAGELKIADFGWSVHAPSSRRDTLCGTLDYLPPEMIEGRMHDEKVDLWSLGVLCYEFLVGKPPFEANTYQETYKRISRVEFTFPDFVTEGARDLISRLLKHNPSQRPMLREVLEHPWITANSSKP
The experiment in a line: In vitro kinase assay with purified Aurora A protein. The settings on record: structure-activity comparison. Type of data set: biochemical.

In data set [9] the test system is MYCN. The experiment in a line: Immunoblot of MYCN protein in SK-N-BE. Type of data set: cell-based. The settings on record: SK-N-BE(2) cells, 1 μM, 24 hr.
For data set [10] the following is noted: same dose (20 mg/kg); ref Carol et al., 2011; cited from earlier work.
The mark [11] stands for this setting: CD532 1 μM 4 hr, MLN8237 0.1 μM 4 hr, JQ1 2 μM 24 hr.

Like-named read-outs stand apart in the source and are kept apart here.

In the case of `Cc1sc2c(c1C)C(c1ccc(Cl)cc1)=N[C@@H](CC(=O)OC(C)(C)C)c1nnc(C)n1-2` [JQ1, reference compound], the cell cycle effect result with SK-N-BE(2) cells (setting [11]) is “downregulation of MYCN, blockade of S-phase entry, and accumulation of cells in G0/G1”. For the same compound, the “susceptibility of MYCN-amplified versus non-amplified cell lines” value in data set [1] is recorded as “significantly more susceptible”.

Consider `O=C(Nc1ccc(Nc2nccc(Nc3cc(C4CCCC4)[nH]n3)n2)cc1)Nc1cccc(C(F)(F)F)c1` [CD532], for which the concentration giving a half-maximal response (EC50) in data set [2] is 223 nM; in [3], 147 nM. Besides, the serum half-life in data set [4] was ~ 1.5 hr. For the same compound, the AUC0-24 in [4] (20 mg/kg) was determined as 27 µM·h. For the same compound, in data set [5], the “MYCN protein level in xenograft tumors” value was “decreased levels of MYCN protein”. In addition, the “tolerability of dosing regimen” value in [6] is “without obvious short or long-term toxicity or weight loss”. Moreover, in data set [6] (intraperitoneal), the “MYCN levels in tumors” value was “substantially reduced MYCN levels”. Besides, the survival result in [6] (intraperitoneal) is listed as “extended survival”. In addition, the tumor burden result in data set [6] (intraperitoneal) is reported as “reduced tumor burden”. The cell cycle effect entry in the data set with SK-N-BE(2) cells (1 μM, 4 or 6 hr) is “potent loss of S-phase entry”; in the data set on SK-N-BE(2) cells (setting [11]) it was “rapid and potent loss of S-phase”. Also, the “dissociation of the MYCN-Aurora A complex” value at MYCN-Aurora A complex is “dose-dependent and complete dissociation”. Besides, on MYCN-Aurora A complex (specificity control), the MYCN-MAX binding result is recorded as “did not affect”. For the same compound, the “susceptibility of MYCN-amplified versus non-amplified cell lines” value in data set [1] is recorded as “significantly more susceptible”. Also, the “EC50s in cell line panel” value in data set [1] (most cell lines) is reported as “nanomolar range”. Also, the “effect of MYCN transduction on sensitivity” value in data set [7] is recorded as “conferred sensitivity”. The “MYCN T58A/S62A protein degradation” value in the data set with MYCN [8] (SHEP MYCN T58A/S62A) is on record as “less effective”. For the same compound, the “wild-type MYCN protein level” value in the data set on MYCN [8] was “dose-dependently decreased”.

For `Cc1cc(Nc2cc(N3CCN(C)CC3)nc(Sc3ccc(NC(=O)C4CC4)cc3)n2)[nH]n1` [VX-680], in the data set on MYCN and p-Histone H3, the “Histone H3 phosphorylation” value is given as “blocked Histone H3 phosphorylation” and the MYCN protein level entry is recorded as “very modest effects”. Further, in the data set with SK-N-BE(2) cells (1 μM, 4 or 6 hr), the cell cycle effect entry is “G2/M arrest”. For the same compound, the “wild-type MYCN protein level” value with MYCN [8] is “little effect”.

Take `Cc1cc(Nc2cc(C3CCCC3)[nH]n2)nc(Nc2ccc(NC(=O)Nc3cccc(C(F)(F)F)c3)cc2)n1` [CD15]: the “cell-free potency against Aurora A relative to CD532” value on Aurora A is reported as “maintained”. Further, in the data set with MYCN [9], the “efficacy against MYCN (MYCN loss) relative to CD532” value is “maintained”.

For `O=C(Nc1ccccc1)Nc1ccc(Nc2nccc(Nc3cc(C4CCCC4)[nH]n3)n2)cc1` [CD25], at Aurora A, the “cell-free potency against Aurora A relative to CD532” value was “retained potency”. For the same compound, the “efficacy against MYCN (MYCN loss) relative to CD532” value in the data set with MYCN [9] is “less effective than CD532”.

Take `COc1cc(Nc2ncc3c(n2)-c2ccc(Cl)cc2C(c2c(F)cccc2OC)=NC3)ccc1C(=O)O` [MLN8237]: the “Histone H3 phosphorylation” value in the data set with MYCN and p-Histone H3 is “blocked Histone H3 phosphorylation”. In addition, the MYCN protein level entry in the data set on MYCN and p-Histone H3 is reported as “very modest effects”. Besides, the cell cycle effect entry is “G2/M arrest” in the data set with SK-N-BE(2) cells (1 μM, 4 or 6 hr); “accumulation of cells in G2 and M phase” in the data set with SK-N-BE(2) cells (setting [11]). The “dissociation of the MYCN-Aurora A complex” value on MYCN-Aurora A complex was “only modestly disrupted”. For the same compound, in [10], the AUC0-24 was 78.4 µM·h.
